In ChEMBL document CHEMBL5252634, “Design, synthesis and in vitro cytotoxicity evaluation of indolo-pyrazoles grafted with thiazolidinone as tubulin polymerization inhibitors” (RSC Med Chem, 2023):
Calls of active or inactive are those of the source. The rule behind the calls is not given here.

How the values were obtained:
[1] = tested on: HCT-15; experiment: Cytotoxicity against human HCT-15 cells assessed as reduction in cell viability; type: functional, cell-based
[2] = tested on: HCT-15; experiment: Cytotoxicity against human HCT-15 cells assessed as reduction in cell viability incubated for 4 hrs by MTT assay; type: functional, cell-based; conditions: HCT-15, 4 h
[3] = target: Tubulin (Homo sapiens) (UniProt P68371+Q9H4B7+P0DPH7+P68366+Q13509+Q71U36+P04350+Q3ZCM7+P07437+P68363+Q9BQE3+Q6PEY2+Q13885+Q9BVA1+Q9BUF5); experiment: Inhibition of tubulin polymerization (unknown origin) at 1.73 to 6.92 uM measured after 1 hr relative to control; type: protein-complex assay; conditions: dose 1.73-6.92 µM
In short: (§1)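 Fluorescence-based tubulin polymerization kit: tubulin, GTP and tubulin glycerol buffer mixed and added to compound (from 10x stocks), enhancer and inhibitor reference standards, and blanks in a plate prewarmed to 37 °C. Read kinetically for 1 h at ex 360/em 450 nm.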

[4] = tested on: SK-MEL-28; experiment: Induction of apoptosis in human SK-MEL-28 cells assessed as cell membrane disruption at 1.73 to 6.92 uM incubated for 48 hrs by AO/EB staining based fluorescence microscopy; type: functional; conditions: dose 1.73-6.92 µM
In short: (§2)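 SK-MEL-28 plated at 1×10^6 cells/mL and treated at several concentrations for 48 h. Acridine orange and ethidium bromide added at 10 µg/ml, and cells imaged at once by fluorescence microscopy (ex 488/em 550 nm), 20X.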

[5] = tested on: SK-MEL-28; experiment: Induction of cell cycle arrest in human SK-MEL-28 cells assessed as accumulation of cells at G0/G1 phase at 3.46 uM incubated for 48 hrs by flow cytometry (reference value: 79.59%); type: functional
[6] = tested on: SK-MEL-28; experiment: Induction of apoptosis in human SK-MEL-28 cells assessed as budding nucleus at 1.73 to 6.92 uM incubated for 48 hrs by DAPI staining based fluorescence microscopy; type: functional, cell-based; conditions: dose 1.73-6.92 µM
In short: (§3)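 SK-MEL-28 exposed 48 h, then PBS-washed, fixed in 4% paraformaldehyde, permeabilized with 0.1% Triton X for 15 min and stained with 10 µg/mL DAPI. Nuclei viewed by fluorescence (ex 359/em 461 nm), 20X, with untreated controls.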

[7] = tested on: SK-MEL-28; experiment: Induction of cell cycle arrest in human SK-MEL-28 cells assessed as accumulation of cells at S phase at 1.73 uM incubated for 48 hrs by flow cytometry (reference value: 6.34%); type: functional
[8] = tested on: SK-MEL-28; experiment: Induction of apoptosis in human SK-MEL-28 cells assessed as reduction in live cells at 1.73 to 6.92 uM after 48 hrs by phase contrast microscopic analysis; type: functional, cell-based; conditions: dose 1.73-6.92 µM
In short: (§4)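 SK-MEL-28 cells plated at 1×10^6 cells/mL, allowed to adhere overnight, then exposed to several concentrations for 48 h. Bright-field imaging at 20X to score cell shrinkage, deformation and viable cell number.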

[9] = tested on: SK-MEL-28; experiment: Cytotoxicity against human SK-MEL-28 cells assessed as reduction in cell viability measured after 48 hrs by MTT assay; type: functional, cell-based; conditions: SK-MEL-28, 48 h
In short: (§5)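 Cells kept in medium with 10% FBS and 1% antibiotic–antimycotic at 37 °C, 5% CO2. Seeded at 3000–4000 cells/well, grown overnight, then given fresh medium with a range of concentrations (diluted from 10 mM DMSO stocks) for 48 h. MTT (0.5 mg/mL) added for 3–4 h at 37 °C. Formazan dissolved in DMSO and absorbance read at 570 nm.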

[10] = tested on: SK-MEL-28; experiment: Induction of cell cycle arrest in human SK-MEL-28 cells assessed as accumulation of cells at G0/G1 phase at 6.92 uM incubated for 48 hrs by flow cytometry (reference value: 79.59%); type: functional
[11] = tested on: SK-MEL-28; experiment: Induction of apoptosis in human SK-MEL-28 cells assessed as morphological changes measured after 48 hrs by AO/EB staining based microscopic analysis; type: functional, cell-based; conditions: dose 1.73-6.92 µM; in short: as §2
[12] = tested on: SK-MEL-28; experiment: Induction of apoptosis in human SK-MEL-28 cells assessed as nuclear condensation at 1.73 to 6.92 uM incubated for 48 hrs by DAPI staining based fluorescence microscopy; type: functional, cell-based; conditions: dose 1.73-6.92 µM; in short: as §3
[13] = tested on: SK-MEL-28; experiment: Potency index, ratio of sunitinib IC50 to test compound IC50 for cytotoxicity against human SK-MEL-28 cells assessed as reduction in cell viability measured after 48 hrs by MTT assay; type: functional
[14] = tested on: SK-MEL-28; experiment: Induction of cell cycle arrest in human SK-MEL-28 cells assessed as accumulation of cells at S phase at 3.46 uM incubated for 48 hrs by flow cytometry (reference value: 6.34%); type: functional
[15] = Selectivity index, ratio of IC50 for cytotoxicity against human BEAS-2B cells to IC50 for cytotoxicity against human HCT-116 cells; type: functional
[16] = tested on: SK-MEL-28; experiment: Induction of apoptosis in human SK-MEL-28 cells assessed as apoptotic body formation at 1.73 to 6.92 uM incubated for 48 hrs by AO/EB staining based fluorescence microscopy; type: functional, cell-based; conditions: dose 1.73-6.92 µM; in short: as §2
[17] = Cytotoxicity against human BEAS-2B cells assessed as reduction in cell viability measured after 48 hrs by MTT assay; type: toxicity, cell-based; in short: as §5
[18] = tested on: SK-MEL-28; experiment: Induction of apoptosis in human SK-MEL-28 cells assessed as increase in red fluorescence at 1.73 to 6.92 uM incubated for 48 hrs by AO/EB staining based fluorescence microscopy; type: functional, cell-based; conditions: dose 1.73-6.92 µM; in short: as §2
[19] = tested on: SK-MEL-28; experiment: Induction of apoptosis in human SK-MEL-28 cells assessed as blebbing nucleus at 1.73 to 6.92 uM incubated for 48 hrs by DAPI staining based fluorescence microscopy; type: functional, cell-based; conditions: dose 1.73-6.92 µM; in short: as §3
[20] = tested on: A549; experiment: Cytotoxicity against human A549 cells assessed as reduction in cell viability measured after 48 hrs by MTT assay; type: functional, cell-based; conditions: A549, 48 h; in short: as §5
[21] = tested on: SK-MEL-28; experiment: Induction of cell cycle arrest in human SK-MEL-28 cells assessed as accumulation of cells at G2/M phase at 1.73 uM incubated for 48 hrs by flow cytometry (reference value: 13.14%); type: functional
[22] = tested on: SK-MEL-28; experiment: Induction of cell cycle arrest in human SK-MEL-28 cells assessed as accumulation of cells at G2/M phase at 6.92 uM incubated for 48 hrs by flow cytometry (reference value: 13.14%); type: functional
[23] = Selectivity index, ratio of IC50 for cytotoxicity against human BEAS-2B cells to IC50 for cytotoxicity against human SK-MEL-28 cells; type: functional
[24] = tested on: SK-MEL-28; experiment: Induction of cell cycle arrest in human SK-MEL-28 cells assessed as accumulation of cells at G2/M phase at 3.46 uM incubated for 48 hrs by flow cytometry (reference value: 13.14%); type: functional
[25] = tested on: SK-MEL-28; experiment: Induction of apoptosis in human SK-MEL-28 cells assessed as nucleus fragmentation at 1.73 to 6.92 uM incubated for 48 hrs by DAPI staining based fluorescence microscopy; type: functional, cell-based; conditions: dose 1.73-6.92 µM; in short: as §3
[26] = tested on: B16-F10; experiment: Cytotoxicity against mouse B16-F10 cells assessed as reduction in cell viability measured after 48 hrs by MTT assay; type: functional, cell-based; conditions: B16-F10, 48 h; in short: as §5
[27] = tested on: HCT-116; experiment: Cytotoxicity against human HCT-116 cells assessed as reduction in cell viability measured after 48 hrs by MTT assay; type: functional, cell-based; conditions: HCT-116, 48 h; in short: as §5
[28] = tested on: SK-MEL-28; experiment: Induction of cell cycle arrest in human SK-MEL-28 cells assessed as accumulation of cells at G0/G1 phase at 1.73 uM incubated for 48 hrs by flow cytometry (reference value: 79.59%); type: functional
[29] = tested on: SK-MEL-28; experiment: Induction of apoptosis in human SK-MEL-28 cells assessed as cellular shrinkage at 1.73 to 6.92 uM after 48 hrs by phase contrast microscopic analysis; type: functional, cell-based; conditions: dose 1.73-6.92 µM; in short: as §4
[30] = Selectivity index, ratio of IC50 for cytotoxicity against human BEAS-2B cells to IC50 for cytotoxicity against mouse B16-F10 cells; type: functional
[31] = tested on: SK-MEL-28; experiment: Induction of apoptosis in human SK-MEL-28 cells assessed as early apoptotic cells measured after 48 hrs by annexin-V-FITC/PI double staining based flow cytometric analysis; type: functional, cell-based; conditions: dose 1.73-6.92 µM
In short: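 1×10^6 SK-MEL-28 cells treated at various concentrations for 48 h. Cells trypsinized with supernatant retained and washed twice in ice-cold PBS. Stained with annexin V-FITC and PI in binding buffer for 15 min at room temperature in the dark, kept on ice, and analysed by flow cytometry.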

[32] = target: Tubulin; experiment: Inhibition of tubulin polymerization (unknown origin) at 1.73 to 6.92 uM measured after 1 hr; type: protein-complex assay, Homo sapiens; in short: as §1
[33] = tested on: SK-MEL-28; experiment: Induction of apoptosis in human SK-MEL-28 cells assessed as change in cell shape at 1.73 to 6.92 uM after 48 hrs by phase contrast microscopic analysis; type: functional, cell-based; conditions: dose 1.73-6.92 µM; in short: as §4
[34] = tested on: SK-MEL-28; experiment: Induction of apoptosis in human SK-MEL-28 cells assessed as horseshoe-shaped nucleus at 1.73 to 6.92 uM incubated for 48 hrs by DAPI staining based fluorescence microscopy; type: functional, cell-based; conditions: dose 1.73-6.92 µM; in short: as §3
[35] = tested on: SK-MEL-28; experiment: Induction of apoptosis in human SK-MEL-28 cells assessed as increase in ROS level incubated for 48 hrs by DCFDA staining based fluorescence microscopic assay; type: functional, cell-based; conditions: dose 1.73-6.92 µM
In short: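 SK-MEL-28 seeded at 1×10^6 cells/well and treated at several concentrations for 48 h at 37 °C. DCFDA (10 µM) loaded for 30 min at 37 °C, excess washed off with PBS, and green DCF fluorescence imaged (ex 498/em 530 nm), 20X.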

[36] = Selectivity index, ratio of IC50 for cytotoxicity against human BEAS-2B cells to IC50 for cytotoxicity against human A549 cells; type: functional
[37] = tested on: SK-MEL-28; experiment: Induction of cell cycle arrest in human SK-MEL-28 cells assessed as accumulation of cells at S phase at 6.92 uM incubated for 48 hrs by flow cytometry (reference value: 6.34%); type: functional
[38] = tested on: HeLa; experiment: Cytotoxicity against human HeLa cells assessed as reduction in cell viability; type: functional, cell-based
[39] = tested on: SK-OV-3; experiment: Cytotoxicity against multidrug resistance human SK-OV-3 cells assessed as cell growth inhibition; type: functional, cell-based
[40] = tested on: PC-3; experiment: Cytotoxicity against multidrug resistance human PC-3 cells assessed as cell growth inhibition; type: functional, cell-based
[41] = Cytotoxicity against multidrug resistance human U87 cells assessed as cell growth inhibition; type: functional, cell-based, U-87MG ATCC; conditions: U-87 MG
[42] = target: Tubulin; experiment: Inhibition of tubulin polymerization (unknown origin); type: cell-based, Homo sapiens

## COc1ccc(CC/N=C2/NC(=O)/C(=C\c3c[nH]c4ccc(Br)cc34)S2)cc1
[1]
  IC50: 920 nM
[2]
  IC50: 920 nM

## O=C1CS/C(=N\c2cc(-c3c[nH]c4ccccc34)nn2-c2cccc(Cl)c2)N1
[3]
  inhibition: 60%
[4]
  Activity: Active
[5]
  Activity: 77.33%
[6]
  Activity: Active
[7]
  Activity: 6.73%
[8]
  Activity: Active
[9]
  IC50: 3460 nM
[10]
  Activity: 77.01%
[11]
  Activity: Dose-Dependent Effect
[12]
  Activity: Active
[13]
  Ratio IC50: 1.5
[14]
  Activity: 6.73%
[15]
  Ratio IC50: 1.76
[16]
  Activity: Active
[17]
  IC50 at 48 h: 15900 nM
[18]
  Activity: Active
[19]
  Activity: Active
[20]
  IC50: 11500 nM
[21]
  Activity: 14.31%
[22]
  Activity: 16.39%
[23]
  Ratio IC50: 4.59
[24]
  Activity: 16.11%
[25]
  Activity: Active
[26]
  IC50: 10800 nM
[27]
  IC50: 9020 nM
[28]
  Activity: 77.35%
[29]
  Activity: Active
[30]
  Ratio IC50: 1.47
[31]
  Activity: Dose-Dependent Effect
[32]
  IC50: < 1730 nM
[33]
  Activity: Active
[34]
  Activity: Active
[35]
  Activity: Dose-Dependent Effect
[36]
  Ratio IC50: 1.38
[37]
  Activity: 5.7%

## COc1cc(NC(=O)/C=C/c2cc(-c3cc(OC)c(OC)c(OC)c3)n[nH]2)cc(OC)c1OC
[38]
  IC50: 400 nM

## O=C(Nc1ccncc1)C(=O)c1cn(Cc2ccc(Cl)cc2)c2ccccc12 [INDIBULIN]
[39]
  IC50: 36 nM
[40]
  IC50: 64 nM
[41]
  IC50: 77 nM

## CCOc1ccc(-c2n[nH]cc2-c2cc(OC)c(OC)c(OC)c2)cc1
[42]
  IC50: 350 nM
